ChEMBL document CHEMBL2034845, “Synthesis and in vitro characterization of trans- and cis-[(18)F]-4-methylbenzyl 4-[(pyrimidin-2-ylamino)methyl]-3-fluoropiperidine-1-carboxylates as new potential PET radiotracer candidates for the NR2B subtype N-methyl-D-aspartate receptor” (Eur J Med Chem, 2012)

What was measured:
[1] = Drug uptake in Sprague-Dawley rat forebrain at 8 nM after 90 mins by autoradiography analysis; settings: 1.5 h, 0.008 µM
[2] = molecular target: T1, Glutamate receptor ionotropic, NMDA 2B (Rattus norvegicus, UniProt Q00960); assay: Binding affinity to NMDAR NR2B in Sprague-Dawley rat brain striatum; assay type: tissue-based
Method in brief: (§1)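 Saturation binding on mounted rat brain tissue sections. Sections were pre-incubated twice for 10 min at r.t. in 50 mM Tris-HCl pH 7.4 with 10 mM EDTA, then exposed to free [18F] ligand at 0.15–48 nM. Washes were 5, 5 and 15 min in 50 mM Tris-HCl pH 7.4 at 4 °C, followed by a cold distilled-water dip and drying on a hot plate. Autoradiographic optical densities (DLU/mm²) were converted with spiked brain-homogenate standards. Specific binding was taken as total minus nonspecific for each region. Kd and Bmax were obtained from Scatchard plots.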

[3] = Lipophilicity, log D of the compound in octanol-[…] at 10 uM after 40 mins by shake flask method; assay type: physicochemical
Method in brief: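 Shake-flask method. Tubes held 1 mL octanol and 1 mL […] buffer plus [18F] tracer, were stirred for 40 min and centrifuged for 5 min. Two 100 µL aliquots from each phase were gamma-counted. logD7.4 was calculated from the ratio of octanol to aqueous radioactivity. Four tubes were used.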

[4] = molecular target: T1, Glutamate receptor ionotropic, NMDA 2B; assay: Binding affinity to NMDAR NR2B in Sprague-Dawley rat brain hippocampus; assay type: tissue-based
Method in brief: as §1

Striatum = assay: Binding to Sprague-Dawley rat striatum sections at 8 nM after 90 mins by autoradiography analysis; settings: in vitro, 1.5 h, 0.008 µM
[5] = molecular target: T1, Glutamate receptor ionotropic, NMDA 2B; assay: Binding affinity to NMDAR NR2B in Sprague-Dawley rat brain olfactory tubercle; assay type: tissue-based
Method in brief: as §1

[6] = molecular target: T1, Glutamate receptor ionotropic, NMDA 2B; assay: Binding affinity to NMDAR NR2B in Sprague-Dawley rat brain cortex; assay type: tissue-based
Method in brief: as §1

Brain = assay: Drug uptake in Sprague-Dawley rat brain at 8 nM after 90 mins by autoradiography analysis in presence of 10 uM Ro 256981; assay type: ADME, tissue-based; settings: 1.5 h, 0.008 µM
Nucleic Acid = assay: Ratio of drug uptake in […] in Sprague-Dawley rat at 8 nM after 90 mins by autoradiography analysis; assay type: ADME, tissue-based; settings: 1.5 h, 0.008 µM
Hippocampus = assay: Drug uptake in Sprague-Dawley rat hippocampus at 8 nM after 90 mins by autoradiography analysis; assay type: ADME, tissue-based; settings: 1.5 h, 0.008 µM
Cerebellum = assay: Drug uptake in Sprague-Dawley rat cerebellum at 8 nM after 90 mins by autoradiography analysis; assay type: ADME, tissue-based; settings: 1.5 h, 0.008 µM
Cortex = assay: Drug uptake in Sprague-Dawley rat cortex at 8 nM after 90 mins by autoradiography analysis; assay type: ADME, tissue-based; settings: 1.5 h, 0.008 µM
Thalamus = assay: Drug uptake in Sprague-Dawley rat thalamus at 8 nM after 90 mins by autoradiography analysis; assay type: ADME, tissue-based; settings: 1.5 h, 0.008 µM
[7] = molecular target: T1, Glutamate receptor ionotropic, NMDA 2B; assay: Binding affinity to NMDAR NR2B in Sprague-Dawley rat brain thalamus; assay type: tissue-based
Method in brief: as §1

[8] = Drug uptake in Sprague-Dawley rat olfactory tubercle at 8 nM after 90 mins by autoradiography analysis; assay type: ADME, tissue-based; settings: 1.5 h, 0.008 µM
[9] = molecular target: Glutamate receptor ionotropic, NMDA 2B (Rattus norvegicus) (UniProt Q00960); assay: Ratio of Bmax to Kd at NMDAR NR2B in Sprague-Dawley rat brain thalamus; assay type: tissue-based; settings: tested as the 18F-labelled form
Method in brief: (§2)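 Bmax/Kd ratio for each brain region. Bmax and Kd came from Scatchard analysis of specific autoradiographic binding on rat brain sections. Free [18F] ligand ran from 0.15 to 48 nM, with Tris-HCl pH 7.4 pre-incubation and cold washes. Radioactivity was calibrated against spiked tissue-homogenate standards.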

[10] = molecular target: Glutamate receptor ionotropic, NMDA 2B (Rattus norvegicus) (UniProt Q00960); assay: Binding affinity to NMDAR NR2B in Sprague-Dawley rat brain olfactory tubercle assessed per mg of protein; assay type: tissue-based; settings: tested as the 18F-labelled form
Method in brief: as §1

[11] = molecular target: Glutamate receptor ionotropic, NMDA 2B (Rattus norvegicus) (UniProt Q00960); assay: Binding affinity to NMDAR NR2B in Sprague-Dawley rat brain hippocampus assessed per mg of protein; assay type: tissue-based; settings: tested as the 18F-labelled form
Method in brief: as §1

[12] = molecular target: Glutamate receptor ionotropic, NMDA 2B (Rattus norvegicus) (UniProt Q00960); assay: Binding affinity to NMDAR NR2B in Sprague-Dawley rat brain thalamus assessed per mg of protein; assay type: tissue-based; settings: tested as the 18F-labelled form
Method in brief: as §1

[13] = molecular target: Glutamate receptor ionotropic, NMDA 2B (Rattus norvegicus) (UniProt Q00960); assay: Ratio of Bmax to Kd at NMDAR NR2B in Sprague-Dawley rat brain striatum; assay type: tissue-based; settings: tested as the 18F-labelled form
Method in brief: as §2

[14] = molecular target: Glutamate receptor ionotropic, NMDA 2B (Rattus norvegicus) (UniProt Q00960); assay: Binding affinity to NMDAR NR2B in Sprague-Dawley rat brain striatum assessed per mg of protein; assay type: tissue-based; settings: tested as the 18F-labelled form
Method in brief: as §1

[15] = molecular target: Glutamate receptor ionotropic, NMDA 2B (Rattus norvegicus) (UniProt Q00960); assay: Ratio of Bmax to Kd at NMDAR NR2B in Sprague-Dawley rat brain hippocampus; assay type: tissue-based; settings: tested as the 18F-labelled form
Method in brief: as §2

[16] = molecular target: Glutamate receptor ionotropic, NMDA 2B (Rattus norvegicus) (UniProt Q00960); assay: Ratio of Bmax to Kd at NMDAR NR2B in Sprague-Dawley rat brain olfactory tubercle; assay type: tissue-based; settings: tested as the 18F-labelled form
Method in brief: as §2

[17] = molecular target: Glutamate receptor ionotropic, NMDA 2B (Rattus norvegicus) (UniProt Q00960); assay: Binding affinity to NMDAR NR2B in Sprague-Dawley rat brain cortex assessed per mg of protein; assay type: tissue-based; settings: tested as the 18F-labelled form
Method in brief: as §1

[18] = molecular target: Glutamate receptor ionotropic, NMDA 2B (Rattus norvegicus) (UniProt Q00960); assay: Ratio of Bmax to Kd at NMDAR NR2B in Sprague-Dawley rat brain cortex; settings: tested as the 18F-labelled form
Method in brief: as §2

Chain of Glutamate receptor ionotropic, NMDA 2B (Rattus norvegicus) (Q00960 27-1482 limits assumed): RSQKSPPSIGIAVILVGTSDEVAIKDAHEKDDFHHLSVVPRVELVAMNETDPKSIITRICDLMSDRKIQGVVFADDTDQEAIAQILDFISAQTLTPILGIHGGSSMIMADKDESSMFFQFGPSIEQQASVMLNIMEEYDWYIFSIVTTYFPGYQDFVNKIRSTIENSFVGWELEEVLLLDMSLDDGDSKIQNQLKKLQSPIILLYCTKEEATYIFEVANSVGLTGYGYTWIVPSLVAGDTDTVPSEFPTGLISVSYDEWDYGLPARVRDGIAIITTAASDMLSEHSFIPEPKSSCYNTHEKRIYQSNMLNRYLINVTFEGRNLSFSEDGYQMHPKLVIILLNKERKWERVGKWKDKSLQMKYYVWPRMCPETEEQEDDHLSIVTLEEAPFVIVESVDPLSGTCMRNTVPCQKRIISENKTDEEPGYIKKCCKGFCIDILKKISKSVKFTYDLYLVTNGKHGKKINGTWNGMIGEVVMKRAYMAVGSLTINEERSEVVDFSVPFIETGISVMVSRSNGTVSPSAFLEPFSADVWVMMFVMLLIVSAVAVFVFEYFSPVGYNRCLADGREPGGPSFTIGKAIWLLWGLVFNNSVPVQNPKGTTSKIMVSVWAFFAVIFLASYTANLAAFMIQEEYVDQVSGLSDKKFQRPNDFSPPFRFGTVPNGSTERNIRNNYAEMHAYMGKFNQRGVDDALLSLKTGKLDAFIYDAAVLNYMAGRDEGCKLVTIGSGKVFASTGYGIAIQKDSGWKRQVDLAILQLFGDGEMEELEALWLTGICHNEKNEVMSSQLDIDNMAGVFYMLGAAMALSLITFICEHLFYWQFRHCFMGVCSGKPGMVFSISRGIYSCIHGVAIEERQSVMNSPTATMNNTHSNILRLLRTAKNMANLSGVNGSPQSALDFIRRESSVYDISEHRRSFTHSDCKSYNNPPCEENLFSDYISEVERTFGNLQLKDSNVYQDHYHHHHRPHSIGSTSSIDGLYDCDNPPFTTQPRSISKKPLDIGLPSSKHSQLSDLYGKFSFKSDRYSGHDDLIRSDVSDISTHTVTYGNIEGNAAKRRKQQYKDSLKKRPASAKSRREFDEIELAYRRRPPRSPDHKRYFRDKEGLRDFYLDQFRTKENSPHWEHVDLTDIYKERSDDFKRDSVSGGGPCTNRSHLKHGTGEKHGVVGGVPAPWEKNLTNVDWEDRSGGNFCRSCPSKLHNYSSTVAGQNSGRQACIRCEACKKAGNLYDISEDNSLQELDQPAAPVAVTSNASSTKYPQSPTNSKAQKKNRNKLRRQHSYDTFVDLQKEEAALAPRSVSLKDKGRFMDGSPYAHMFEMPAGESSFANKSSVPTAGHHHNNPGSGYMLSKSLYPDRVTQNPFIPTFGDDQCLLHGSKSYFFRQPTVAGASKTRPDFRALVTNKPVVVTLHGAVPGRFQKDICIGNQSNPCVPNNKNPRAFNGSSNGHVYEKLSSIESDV
T1 sequence (Q00960 whole entry): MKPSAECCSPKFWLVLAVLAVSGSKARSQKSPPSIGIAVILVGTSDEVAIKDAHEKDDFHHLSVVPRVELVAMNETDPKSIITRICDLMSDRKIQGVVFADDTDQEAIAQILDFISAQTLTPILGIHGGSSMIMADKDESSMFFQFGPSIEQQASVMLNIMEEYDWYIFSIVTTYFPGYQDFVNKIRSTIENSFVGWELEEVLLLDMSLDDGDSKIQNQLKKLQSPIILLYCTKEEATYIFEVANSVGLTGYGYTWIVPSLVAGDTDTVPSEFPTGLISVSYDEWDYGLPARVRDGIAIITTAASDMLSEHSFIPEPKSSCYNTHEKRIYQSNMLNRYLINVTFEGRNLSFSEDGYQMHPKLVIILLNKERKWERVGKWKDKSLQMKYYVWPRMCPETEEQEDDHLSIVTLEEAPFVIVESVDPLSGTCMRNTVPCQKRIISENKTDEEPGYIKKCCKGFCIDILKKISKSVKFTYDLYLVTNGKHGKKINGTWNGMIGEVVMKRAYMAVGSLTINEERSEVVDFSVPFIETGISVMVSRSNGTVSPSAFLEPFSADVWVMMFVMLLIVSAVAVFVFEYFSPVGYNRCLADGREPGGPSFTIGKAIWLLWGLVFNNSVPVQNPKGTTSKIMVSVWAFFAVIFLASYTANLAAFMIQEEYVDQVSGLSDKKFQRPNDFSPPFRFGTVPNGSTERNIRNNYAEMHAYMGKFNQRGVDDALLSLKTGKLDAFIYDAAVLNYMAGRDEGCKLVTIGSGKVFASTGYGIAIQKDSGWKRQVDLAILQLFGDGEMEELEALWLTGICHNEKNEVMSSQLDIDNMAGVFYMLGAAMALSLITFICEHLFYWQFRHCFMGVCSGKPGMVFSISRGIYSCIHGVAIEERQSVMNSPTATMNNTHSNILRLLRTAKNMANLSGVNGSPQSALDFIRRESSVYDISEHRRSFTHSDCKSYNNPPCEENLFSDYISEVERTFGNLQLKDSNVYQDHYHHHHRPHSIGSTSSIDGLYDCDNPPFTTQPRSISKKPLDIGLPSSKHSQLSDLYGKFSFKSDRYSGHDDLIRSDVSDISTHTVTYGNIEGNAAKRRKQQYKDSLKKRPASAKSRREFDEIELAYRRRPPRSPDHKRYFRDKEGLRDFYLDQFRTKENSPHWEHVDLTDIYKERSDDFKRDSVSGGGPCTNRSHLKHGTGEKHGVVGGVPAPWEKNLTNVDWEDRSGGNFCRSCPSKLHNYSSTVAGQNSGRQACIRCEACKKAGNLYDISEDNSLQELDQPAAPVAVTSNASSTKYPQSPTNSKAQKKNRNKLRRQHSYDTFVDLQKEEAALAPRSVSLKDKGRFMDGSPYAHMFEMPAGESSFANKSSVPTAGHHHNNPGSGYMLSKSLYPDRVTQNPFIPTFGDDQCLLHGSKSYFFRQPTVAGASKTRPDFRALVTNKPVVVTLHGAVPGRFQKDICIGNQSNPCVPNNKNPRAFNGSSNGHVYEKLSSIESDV

| Compound | Drug uptake [1] | Kd [2] | logD at 40 min, 10 µM [3] | Kd [4] | Drug uptake (Striatum) | Kd [5] | Kd [6] | Drug uptake (Brain) | Ratio (Nucleic Acid) | Drug uptake (Hippocampus) | Drug uptake (Cerebellum) | Drug uptake (Cortex) | Drug uptake (Thalamus) | Kd [7] | Drug uptake [8] | Ratio [9] | Bmax [10] | Bmax [11] | Bmax [12] | Ratio [13] | other results |
| --- | --- | --- | --- | --- | --- | --- | --- | --- | --- | --- | --- | --- | --- | --- | --- | --- | --- | --- | --- | --- | --- |
| Cc1ccc(COC(=O)N2CC[C@H](CNc3ncccn3)[C@H]([18F])C2)cc1 (racemic) | Active | 9.3 nM | 2.8 | 9.1 nM | Active | 5.9 nM | 9.8 nM | Not Active | 12.1 | 91% | Not Active | Active | 76% | 15.2 nM | Not Active |  |  |  |  |  |  |
| Cc1ccc(COC(=O)N2CC[C@H](CNc3ncccn3)[C@H](F)C2)cc1 (racemic) |  |  |  |  |  |  |  |  |  |  |  |  |  |  |  | 8 | 1.05 pmol | 1.65 pmol | 1.12 pmol | 15 | Bmax [14]: 1.41 pmol; Ratio [15]: 19; Ratio [16]: 18; Bmax [17]: 1.5 pmol; Ratio [18]: 15 |
| Cc1ccc(COC(=O)N2CC[C@@H](CNc3ncccn3)[C@H](F)C2)cc1 (racemic) |  |  |  |  |  |  |  |  |  |  |  |  |  |  |  | 17 | 0.69 pmol | 1.58 pmol | 0.86 pmol | 21 | Bmax [14]: 1.05 pmol; Ratio [15]: 22; Ratio [16]: 37; Bmax [17]: 0.77 pmol; Ratio [18]: 25 |
| Cc1ccc(COC(=O)N2CC[C@@H](CNc3ncccn3)[C@H]([18F])C2)cc1 (racemic) | Active | 5.1 nM | 2.66 | 7.1 nM | Active | 1.9 nM | 3.2 nM | Not Active | 6.4 | 84% | Not Active | Active | 62% | 5.4 nM | Not Active |  |  |  |  |  |  |
